Results taken from ChEMBL document CHEMBL5712905, “H3K27M induces defective chromatin spread of PRC2-mediated repressive H3K27me2/me3 and is essential for glioma tumorigenesis” (2019).
Activity calls are given as the source filed them. The rule behind the calls is not given here.

How the values were obtained:
BT-245 [1] = experiment: Growth inhibition of K27M knock-out human BT-245 cells at 0.5 to 10 uM after 7 days by Alamar blue assay; assay type: functional, cell-based; conditions: dose 0.5-10 µM, time 7.0 day
Summary of the method: (§1)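 Tumor-derived cells were grown in NS-A proliferation medium with bFGF (10 ng/mL), rhEGF (20 ng/mL) and heparin on poly-L-ornithine/laminin coating. They were plated at 7000 cells/well and exposed to EZH2 inhibitor (0.5–10 uM) or DMSO vehicle for 7 days, with media changed every 3 days. Alamar blue was added on day 7 for 6 h and absorbance read at 570 and 600 nm. Percent difference versus untreated growth control was derived from an extinction-coefficient formula; values are the mean of three replicates ± SEM.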

BT-245 [2] = experiment: Growth inhibition of human BT-245 cells expressing mutant K27M at 0.5 to 10 uM after 7 days by Alamar blue assay; assay type: functional, cell-based; conditions: dose 0.5-10 µM, time 7.0 day; summary of the method: as §1
[3] = target: Histone-lysine N-methyltransferase EZH2 (Homo sapiens) (UniProt Q15910); experiment: Inhibition of EZH2 in human BT-245 cells expressing mutant K27M assessed as decrease in H3K27me3 deposition by western blot method; assay type: cell-based
Chain of Histone-lysine N-methyltransferase EZH2 (Homo sapiens) (Q15910 whole entry, looked up): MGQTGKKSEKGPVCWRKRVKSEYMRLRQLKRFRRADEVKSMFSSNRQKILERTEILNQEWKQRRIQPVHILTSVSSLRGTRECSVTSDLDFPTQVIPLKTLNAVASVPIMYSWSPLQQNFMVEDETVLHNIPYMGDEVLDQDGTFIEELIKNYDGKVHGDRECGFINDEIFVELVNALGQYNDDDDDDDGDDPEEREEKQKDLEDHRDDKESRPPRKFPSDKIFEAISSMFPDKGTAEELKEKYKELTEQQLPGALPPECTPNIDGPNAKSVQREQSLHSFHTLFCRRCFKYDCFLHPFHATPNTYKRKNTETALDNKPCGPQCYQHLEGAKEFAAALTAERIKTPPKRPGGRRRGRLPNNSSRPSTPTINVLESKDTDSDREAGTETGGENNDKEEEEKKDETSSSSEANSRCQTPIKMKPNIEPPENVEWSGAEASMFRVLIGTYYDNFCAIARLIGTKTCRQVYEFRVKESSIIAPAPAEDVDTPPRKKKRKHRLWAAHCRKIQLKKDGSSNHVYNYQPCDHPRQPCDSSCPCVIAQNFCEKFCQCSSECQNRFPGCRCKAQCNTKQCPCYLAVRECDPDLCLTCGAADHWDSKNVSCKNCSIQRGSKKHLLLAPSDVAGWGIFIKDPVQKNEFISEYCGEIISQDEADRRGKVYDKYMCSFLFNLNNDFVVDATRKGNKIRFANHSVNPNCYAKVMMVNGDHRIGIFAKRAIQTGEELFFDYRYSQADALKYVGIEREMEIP

BT-245 [4] = experiment: Growth inhibition of K27M knock-out human BT-245 cells at 2.5 uM assessed as normalized cell index after 7 days by Alamar blue assay relative to control; assay type: functional; conditions: time 7 day; summary of the method: as §1
BT-245 [5] = experiment: Growth inhibition of human BT-245 cells expressing mutant K27M at 5 uM assessed as normalized cell index after 7 days by Alamar blue assay relative to control; assay type: functional; conditions: time 7 day; summary of the method: as §1
BT-245 [6] = experiment: Growth inhibition of K27M knock-out human BT-245 cells at 3.5 uM assessed as normalized cell index after 7 days by Alamar blue assay relative to control; assay type: functional; conditions: time 7 day; summary of the method: as §1
BT-245 [7] = experiment: Growth inhibition of K27M knock-out human BT-245 cells at 8 uM assessed as normalized cell index after 7 days by Alamar blue assay relative to control; assay type: functional; conditions: time 7 day; summary of the method: as §1
[8] = target: Histone-lysine N-methyltransferase EZH2 (Homo sapiens) (UniProt Q15910); experiment: Inhibition of EZH2 in human G477 cells assessed as decrease in H3K27me3 deposition by western blot method; assay type: cell-based
BT-245 [9] = experiment: Growth inhibition of human BT-245 cells expressing mutant K27M at 7 uM assessed as normalized cell index after 7 days by Alamar blue assay relative to control; assay type: functional; conditions: time 7 day; summary of the method: as §1
BT-245 [10] = experiment: Growth inhibition of human BT-245 cells expressing mutant K27M at 1.5 uM assessed as normalized cell index after 7 days by Alamar blue assay relative to control; assay type: functional; conditions: time 7 day; summary of the method: as §1
BT-245 [11] = experiment: Growth inhibition of K27M knock-out human BT-245 cells at 5 uM assessed as normalized cell index after 7 days by Alamar blue assay relative to control; assay type: functional; conditions: time 7 day; summary of the method: as §1
BT-245 [12] = experiment: Growth inhibition of K27M knock-out human BT-245 cells at 10 uM assessed as normalized cell index after 7 days by Alamar blue assay relative to control; assay type: functional; conditions: time 7 day; summary of the method: as §1
BT-245 [13] = experiment: Growth inhibition of K27M knock-out human BT-245 cells at 3 uM assessed as normalized cell index after 7 days by Alamar blue assay relative to control; assay type: functional; conditions: time 7 day; summary of the method: as §1
BT-245 [14] = experiment: Growth inhibition of K27M knock-out human BT-245 cells at 4 uM assessed as normalized cell index after 7 days by Alamar blue assay relative to control; assay type: functional; conditions: time 7 day; summary of the method: as §1
BT-245 [15] = experiment: Growth inhibition of human BT-245 cells expressing mutant K27M at 3.5 uM assessed as normalized cell index after 7 days by Alamar blue assay relative to control; assay type: functional; conditions: time 7 day; summary of the method: as §1
BT-245 [16] = experiment: Growth inhibition of human BT-245 cells expressing mutant K27M at 3 uM assessed as normalized cell index after 7 days by Alamar blue assay relative to control; assay type: functional; conditions: time 7 day; summary of the method: as §1
BT-245 [17] = experiment: Growth inhibition of human BT-245 cells expressing mutant K27M at 4 uM assessed as normalized cell index after 7 days by Alamar blue assay relative to control; assay type: functional; conditions: time 7 day; summary of the method: as §1
BT-245 [18] = experiment: Growth inhibition of human BT-245 cells expressing mutant K27M at 10 uM assessed as normalized cell index after 7 days by Alamar blue assay relative to control; assay type: functional; conditions: time 7 day; summary of the method: as §1
[19] = target: Histone-lysine N-methyltransferase EZH2 (Homo sapiens) (UniProt Q15910); experiment: Inhibition of EZH2 in human BT-245 cells expressing mutant K27M assessed as decrease in H3K27me2 deposition by western blot method; assay type: cell-based
[20] = target: Histone-lysine N-methyltransferase EZH2 (Homo sapiens) (UniProt Q15910); experiment: Inhibition of EZH2 in human G477 cells assessed as decrease in H3K27me2 deposition by western blot method; assay type: cell-based
BT-245 [21] = experiment: Growth inhibition of K27M knock-out human BT-245 cells at 7 uM assessed as normalized cell index after 7 days by Alamar blue assay relative to control; assay type: functional; conditions: time 7 day; summary of the method: as §1
BT-245 [22] = experiment: Growth inhibition of human BT-245 cells expressing mutant K27M at 2.5 uM assessed as normalized cell index after 7 days by Alamar blue assay relative to control; assay type: functional; conditions: time 7 day; summary of the method: as §1
BT-245 [23] = experiment: Growth inhibition of K27M knock-out human BT-245 cells at 1.5 uM assessed as normalized cell index after 7 days by Alamar blue assay relative to control; assay type: functional; conditions: time 7 day; summary of the method: as §1

## CCCc1cc(C)[nH]c(=O)c1CNC(=O)c1cc(-c2ccnc(N3CCN(C)CC3)c2)cc2c1cnn2C(C)C
BT-245 [1]
  Activity: Active
BT-245 [2]
  Activity: Active

## CCCc1cc(C)[nH]c(=O)c1CNC(=O)c1cc(-c2ccc(N3CCN(C(C)C)CC3)nc2)cc2c1cnn2C(C)C
[3]
  inhibition: Active
BT-245 [4]
  Activity_index: 106.57%
BT-245 [5]
  Activity_index: 73.66%
BT-245 [6]
  Activity_index: 97.97%
BT-245 [7]
  Activity_index: 63.65%
[8]
  inhibition: Active
BT-245 [9]
  Activity_index: 25.18%
BT-245 [10]
  Activity_index: 93.5%
BT-245 [11]
  Activity_index: 108.08%
BT-245 [12]
  Activity_index: 50.02%
BT-245 [13]
  Activity_index: 112.32%
BT-245 [14]
  Activity_index: 109.66%
BT-245 [15]
  Activity_index: 92.89%
BT-245 [16]
  Activity_index: 93.39%
BT-245 [17]
  Activity_index: 85.7%
BT-245 [18]
  Activity_index: 27.95%
[19]
  inhibition: Active
[20]
  inhibition: Active
BT-245 [21]
  Activity_index: 106.11%
BT-245 [22]
  Activity_index: 96%
BT-245 [23]
  Activity_index: 107.71%
